ChEMBL document CHEMBL3108692, “Potent Targeting of the STAT3 Protein in Brain Cancer Stem Cells: A Promising Route for Treating Glioblastoma” (ACS Med Chem Lett, 2013)
Activity calls are given as the source filed them. The calls are words filed in the database; no cut-off is given here.

Tests used:
[1] = target: T1, Signal transducer and activator of transcription 3 (Homo sapiens, UniProt P40763); experiment: Competitive binding affinity to STAT3 SH2 domain (unknown origin) assessed as inhibition of interaction with FAMpYLPQTV after 15 to 30 mins by fluorescent polarization assay
T1 sequence (P40763 whole entry, the tested form may be a part): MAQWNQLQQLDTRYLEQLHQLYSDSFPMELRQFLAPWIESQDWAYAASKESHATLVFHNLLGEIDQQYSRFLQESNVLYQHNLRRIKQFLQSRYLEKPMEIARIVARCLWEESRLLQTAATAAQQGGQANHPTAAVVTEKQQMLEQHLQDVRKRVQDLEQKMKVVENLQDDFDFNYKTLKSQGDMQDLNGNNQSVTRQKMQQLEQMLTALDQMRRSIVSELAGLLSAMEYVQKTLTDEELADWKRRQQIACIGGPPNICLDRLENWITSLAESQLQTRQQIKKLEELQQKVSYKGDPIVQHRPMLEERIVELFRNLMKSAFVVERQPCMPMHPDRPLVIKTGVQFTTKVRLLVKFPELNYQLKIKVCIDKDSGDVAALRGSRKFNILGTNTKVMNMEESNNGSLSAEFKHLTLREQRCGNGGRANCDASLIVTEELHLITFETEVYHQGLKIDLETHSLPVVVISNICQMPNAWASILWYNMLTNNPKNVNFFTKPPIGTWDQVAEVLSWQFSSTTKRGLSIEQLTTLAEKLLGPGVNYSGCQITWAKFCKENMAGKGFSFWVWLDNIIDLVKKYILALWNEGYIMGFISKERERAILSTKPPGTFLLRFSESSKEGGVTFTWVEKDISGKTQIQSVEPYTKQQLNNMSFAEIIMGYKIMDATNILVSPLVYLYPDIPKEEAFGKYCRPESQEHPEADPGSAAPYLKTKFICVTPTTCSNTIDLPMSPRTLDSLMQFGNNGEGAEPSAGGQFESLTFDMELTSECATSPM

[2] = cells; conditions: Homo sapiens, 72 h
[3] = Cytotoxicity against human 84EF cells assessed as cell viability after 3 days by Alamar Blue assay; conditions: 72 h
[4] = Cytotoxicity against human 25EF cells assessed as cell viability after 3 days by Alamar Blue assay; conditions: 72 h
[5] = Cytotoxicity against human 73EF cells assessed as cell viability after 3 days by Alamar Blue assay; conditions: 72 h
[6] = Cytotoxicity against human 30M cells assessed as cell viability after 3 days by Alamar Blue assay; conditions: 72 h
[7] = Cytotoxicity against human 67EF cells assessed as cell viability after 3 days by Alamar Blue assay; conditions: 72 h
[8] = target: Proto-oncogene tyrosine-protein kinase Src (Homo sapiens) (UniProt P12931); experiment: Inhibition of c-Src (unknown origin) at 5 uM after 120 mins relative to control
Sequence of Proto-oncogene tyrosine-protein kinase Src (Homo sapiens) (P12931 2-536 limits assumed): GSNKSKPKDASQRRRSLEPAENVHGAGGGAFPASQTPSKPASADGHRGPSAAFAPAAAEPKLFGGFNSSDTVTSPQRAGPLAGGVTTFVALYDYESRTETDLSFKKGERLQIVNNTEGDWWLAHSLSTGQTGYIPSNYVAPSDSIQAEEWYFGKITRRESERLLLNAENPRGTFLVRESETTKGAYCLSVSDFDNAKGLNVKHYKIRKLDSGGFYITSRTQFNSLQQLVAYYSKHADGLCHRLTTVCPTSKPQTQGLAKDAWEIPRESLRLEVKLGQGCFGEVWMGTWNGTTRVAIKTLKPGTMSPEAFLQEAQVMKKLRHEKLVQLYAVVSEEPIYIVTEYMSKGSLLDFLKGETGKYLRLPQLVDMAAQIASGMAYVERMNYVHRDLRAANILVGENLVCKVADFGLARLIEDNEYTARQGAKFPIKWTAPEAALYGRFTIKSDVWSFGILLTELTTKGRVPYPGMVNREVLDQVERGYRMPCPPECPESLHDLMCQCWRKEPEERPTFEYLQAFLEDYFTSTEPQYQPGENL

[9] = Cytotoxicity against HF2006 cells assessed as cell viability at 5 uM after 3 days by Alamar Blue assay; assay type: cell-based; conditions: human, 72 h
Procedure, shortened: (§1)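 Normal human fetal astrocytes (healthy, non-tumor cells) were exposed to compounds at concentrations up to 5 μM, with viability as the cytotoxicity read-out.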

[10] = target: Tyrosine-protein kinase JAK2 (Homo sapiens) (UniProt O60674); experiment: Inhibition of JAK2 (unknown origin) at 5 uM after 120 mins relative to control
Sequence of Tyrosine-protein kinase JAK2 (Homo sapiens) (O60674 whole entry): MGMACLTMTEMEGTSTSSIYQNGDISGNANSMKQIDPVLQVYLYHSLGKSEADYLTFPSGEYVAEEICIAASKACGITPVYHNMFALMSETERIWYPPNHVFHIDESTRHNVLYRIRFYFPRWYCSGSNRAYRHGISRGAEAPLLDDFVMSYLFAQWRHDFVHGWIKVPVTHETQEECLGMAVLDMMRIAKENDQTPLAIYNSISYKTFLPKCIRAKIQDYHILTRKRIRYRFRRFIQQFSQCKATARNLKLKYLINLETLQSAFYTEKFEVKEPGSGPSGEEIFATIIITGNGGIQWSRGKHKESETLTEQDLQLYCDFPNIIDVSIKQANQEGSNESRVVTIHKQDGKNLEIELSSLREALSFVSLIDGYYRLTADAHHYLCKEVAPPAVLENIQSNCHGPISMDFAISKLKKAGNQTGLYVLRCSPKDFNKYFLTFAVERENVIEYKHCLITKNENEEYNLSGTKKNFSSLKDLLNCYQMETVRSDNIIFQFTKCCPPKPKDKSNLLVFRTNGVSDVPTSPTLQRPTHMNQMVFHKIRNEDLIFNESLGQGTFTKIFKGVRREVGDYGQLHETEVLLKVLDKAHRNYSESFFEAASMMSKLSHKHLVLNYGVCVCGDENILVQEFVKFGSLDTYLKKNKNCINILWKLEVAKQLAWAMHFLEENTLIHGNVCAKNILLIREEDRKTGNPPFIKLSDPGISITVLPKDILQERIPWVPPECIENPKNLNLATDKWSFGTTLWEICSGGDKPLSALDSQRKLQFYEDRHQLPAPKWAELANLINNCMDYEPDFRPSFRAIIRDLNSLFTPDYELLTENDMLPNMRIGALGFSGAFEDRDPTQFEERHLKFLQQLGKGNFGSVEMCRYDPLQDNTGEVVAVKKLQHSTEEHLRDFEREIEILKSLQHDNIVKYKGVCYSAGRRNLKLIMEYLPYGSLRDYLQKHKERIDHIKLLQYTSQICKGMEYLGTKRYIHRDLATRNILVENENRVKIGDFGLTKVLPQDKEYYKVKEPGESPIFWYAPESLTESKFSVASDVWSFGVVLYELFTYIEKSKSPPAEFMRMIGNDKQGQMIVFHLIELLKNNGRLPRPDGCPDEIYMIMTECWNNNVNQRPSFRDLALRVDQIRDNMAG

[11] = target: Epidermal growth factor receptor (Homo sapiens) (UniProt P00533); experiment: Inhibition of EGFR in human 147EF cells after 6 hrs by Western blotting analysis; assay type: cell-based
[12] = target: Mitogen-activated protein kinase 3 (Homo sapiens) (UniProt P27361); experiment: Inhibition of ERK1 (unknown origin) at 5 uM after 120 mins
Sequence of Mitogen-activated protein kinase 3 (Homo sapiens) (P27361 whole entry): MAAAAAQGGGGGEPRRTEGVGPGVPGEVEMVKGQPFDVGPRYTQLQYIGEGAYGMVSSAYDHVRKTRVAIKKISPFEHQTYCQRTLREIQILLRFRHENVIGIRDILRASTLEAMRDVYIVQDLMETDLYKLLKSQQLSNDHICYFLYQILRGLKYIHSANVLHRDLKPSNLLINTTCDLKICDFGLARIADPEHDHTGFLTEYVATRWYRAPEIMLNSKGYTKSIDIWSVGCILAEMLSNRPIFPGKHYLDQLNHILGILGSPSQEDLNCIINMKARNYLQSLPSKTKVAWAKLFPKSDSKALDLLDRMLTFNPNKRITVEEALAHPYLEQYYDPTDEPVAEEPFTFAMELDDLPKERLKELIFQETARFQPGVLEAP

[13] = target: RAC-alpha serine/threonine-protein kinase (Homo sapiens) (UniProt P31749); experiment: Inhibition of AKT1 (unknown origin) at 5 uM after 120 mins
Sequence of RAC-alpha serine/threonine-protein kinase (Homo sapiens) (P31749 whole entry): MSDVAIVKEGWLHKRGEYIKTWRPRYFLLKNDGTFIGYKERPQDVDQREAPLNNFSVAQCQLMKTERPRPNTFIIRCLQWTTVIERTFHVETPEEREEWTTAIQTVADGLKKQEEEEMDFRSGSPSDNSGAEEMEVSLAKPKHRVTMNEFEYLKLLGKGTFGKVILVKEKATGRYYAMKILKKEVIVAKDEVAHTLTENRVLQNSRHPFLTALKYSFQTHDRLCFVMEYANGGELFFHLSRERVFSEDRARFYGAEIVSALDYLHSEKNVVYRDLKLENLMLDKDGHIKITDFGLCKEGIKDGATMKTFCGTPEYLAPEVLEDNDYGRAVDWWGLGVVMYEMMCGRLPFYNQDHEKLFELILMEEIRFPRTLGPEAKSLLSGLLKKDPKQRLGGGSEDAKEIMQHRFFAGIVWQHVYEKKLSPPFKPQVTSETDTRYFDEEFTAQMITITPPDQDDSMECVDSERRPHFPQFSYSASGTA

[14] = Cytotoxicity against HF2003 cells assessed as cell viability at 5 uM after 3 days by Alamar Blue assay; assay type: cell-based; conditions: human, 72 h; procedure, shortened: as §1
[15] = species: Homo sapiens; experiment: Inhibition of MAPK in human 147EF cells after 6 hrs by Western blotting analysis; assay type: cell-based
[16] = species: Homo sapiens; experiment: Inhibition of AKT in human 147EF cells after 6 hrs by Western blotting analysis; assay type: cell-based
[17] = target: Tyrosine-protein kinase JAK1 (Homo sapiens) (UniProt P23458); experiment: Inhibition of JAK1 (unknown origin) at 5 uM after 120 mins
Sequence of Tyrosine-protein kinase JAK1 (Homo sapiens) (P23458 whole entry): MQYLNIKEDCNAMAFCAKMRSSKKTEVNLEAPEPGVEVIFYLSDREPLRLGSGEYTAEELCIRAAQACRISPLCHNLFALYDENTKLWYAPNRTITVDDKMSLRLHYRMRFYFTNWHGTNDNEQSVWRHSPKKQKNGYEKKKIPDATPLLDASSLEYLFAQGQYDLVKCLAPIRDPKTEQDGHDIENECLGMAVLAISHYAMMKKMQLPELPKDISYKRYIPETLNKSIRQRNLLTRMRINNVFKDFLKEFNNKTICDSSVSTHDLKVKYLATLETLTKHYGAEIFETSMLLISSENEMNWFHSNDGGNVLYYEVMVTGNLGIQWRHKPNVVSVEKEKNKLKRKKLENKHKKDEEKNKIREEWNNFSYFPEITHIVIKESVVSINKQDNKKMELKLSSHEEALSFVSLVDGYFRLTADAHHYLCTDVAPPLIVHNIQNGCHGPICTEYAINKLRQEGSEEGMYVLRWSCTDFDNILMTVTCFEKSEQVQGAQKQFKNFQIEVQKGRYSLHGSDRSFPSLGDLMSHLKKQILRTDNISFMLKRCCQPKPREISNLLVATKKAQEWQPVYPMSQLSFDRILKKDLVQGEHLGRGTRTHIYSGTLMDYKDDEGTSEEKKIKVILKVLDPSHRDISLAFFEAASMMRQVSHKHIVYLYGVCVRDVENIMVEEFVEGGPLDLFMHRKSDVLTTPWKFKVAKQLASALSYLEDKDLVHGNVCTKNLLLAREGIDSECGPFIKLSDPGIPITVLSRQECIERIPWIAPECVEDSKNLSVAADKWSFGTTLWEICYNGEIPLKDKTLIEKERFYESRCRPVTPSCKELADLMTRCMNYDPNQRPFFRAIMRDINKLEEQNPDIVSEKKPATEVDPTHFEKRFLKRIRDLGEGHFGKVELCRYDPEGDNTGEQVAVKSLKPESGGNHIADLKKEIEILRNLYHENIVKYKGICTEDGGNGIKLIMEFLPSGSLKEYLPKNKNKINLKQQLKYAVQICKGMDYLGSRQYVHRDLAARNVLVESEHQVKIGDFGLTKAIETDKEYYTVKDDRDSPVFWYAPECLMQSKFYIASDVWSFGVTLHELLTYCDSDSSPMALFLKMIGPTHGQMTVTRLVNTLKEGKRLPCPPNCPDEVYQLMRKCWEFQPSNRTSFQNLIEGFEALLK

[18] = target: Tyrosine-protein kinase JAK2 (Homo sapiens) (UniProt O60674); experiment: Inhibition of JAK2 in human 147EF cells after 6 hrs by Western blotting analysis; assay type: cell-based
[19] = target: Proto-oncogene tyrosine-protein kinase Src (Homo sapiens) (UniProt P12931); experiment: Inhibition of Src in human 147EF cells after 6 hrs by Western blotting analysis; assay type: cell-based
[20] = Cytotoxicity against human 73M cells assessed as cell viability after 8 days by Alamar Blue assay; assay type: functional, cell-based; conditions: 192 h
[21] = Cytotoxicity against human 30M cells assessed as cell viability after 8 days by Alamar Blue assay; assay type: functional, cell-based; conditions: 192 h
[22] = species: Homo sapiens; experiment: Inhibition of AKT phosphorylation in human 147EF cells at 0.1 to 1 uM after 3 hrs by Western blotting analysis; assay type: cell-based
[23] = target: T1, Signal transducer and activator of transcription 3; experiment: Inhibition of STAT3 phosphorylation at Y705 in human 147EF cells at 0.1 to 1 uM after 3 hrs by Western blotting analysis; assay type: cell-based
[24] = species: Homo sapiens; experiment: Induction of apoptosis in human 147EF cells assessed as PARP cleavage at 0.1 to 1 uM after 3 hrs by Western blotting analysis; assay type: functional, cell-based

CN(CC(=O)N(Cc1ccc(C2CCCCC2)cc1)c1ccc(C(=O)O)c(F)c1)S(=O)(=O)c1c(F)c(F)c(F)c(F)c1F showed a Ki [1] of 10 µM, an IC50 [2] of 0.09 µM and an IC50 [3] of 0.203 µM. The IC50 [4] was 0.592 µM, the IC50 [5] was 0.438 µM and the IC50 [6] was 0.1 µM. It also gave an IC50 [7] of 0.214 µM.

For CCOP(=O)(Cc1ccc(N(Cc2ccc(C3CCCCC3)cc2)C(=O)CN(C)S(=O)(=O)c2c(F)c(F)c(F)c(F)c2F)cc1)OCC, the inhibition [1] was “inactive”.

With CC(=O)OCOC(=O)c1ccc(N(Cc2ccc(C3CCCCC3)cc2)C(=O)CN(C)S(=O)(=O)c2c(F)c(F)c(F)c(F)c2F)cc1 the inhibition [1] was “inactive”.

For CC(=O)Oc1cc(N(Cc2ccc(C3CCCCC3)cc2)C(=O)CN(C)S(=O)(=O)c2c(F)c(F)c(F)c(F)c2F)ccc1C(=O)O, the inhibition [8] was 50%, the Activity [9] was “Non-toxic” and the inhibition [1] was “inactive”. The IC50 [2] was 0.273 µM, the IC50 [3] was 0.332 µM and the inhibition [10] was 50%. The IC50 [4] was 1.15 µM, the inhibition [11] was “inactive” and the inhibition [12] was “inactive”. For the same molecule, the inhibition [13] was “inactive”, the Activity [14] was “Non-toxic” and the inhibition [15] was “inactive”. For the same molecule, the IC50 [5] was 1.07 µM, the IC50 [6] was 0.1 µM and the inhibition [16] was “inactive”. For the same molecule, the inhibition [17] was “inactive”, the IC50 [7] was 0.435 µM and the inhibition [18] was “inactive”. For the same molecule, the inhibition [19] was “inactive”.

Work on C[C@H](NC(=O)/C(C#N)=C/c1cccc(Br)n1)c1ccccc1 [WP 1066] yielded an IC50 [20] of 2.1 µM and an IC50 [21] of 1.8 µM.

In the case of CN(CC(=O)N(Cc1ccc(C2CCCCC2)cc1)c1ccc(C(=O)NO)cc1)S(=O)(=O)c1c(F)c(F)c(F)c(F)c1F, the inhibition [8] is reported as 50%, the Activity [9] is reported as “Non-toxic” and the inhibition [10] is reported as 50%. For the same molecule, the inhibition [11] was “inactive”, the inhibition [12] was “inactive” and the inhibition [13] was “inactive”. For the same molecule, the Activity [14] was “Non-toxic”, the inhibition [15] was “inactive” and the inhibition [16] was “inactive”. The inhibition [17] was “inactive”, the inhibition [18] was “inactive” and the inhibition [19] was “inactive”.

For CN(CC(=O)N(Cc1ccc(C2CCCCC2)cc1)c1ccc(C(=O)O)c(O)c1)S(=O)(=O)c1c(F)c(F)c(F)c(F)c1F, the inhibition [22] was “Active”, the inhibition [23] was “Active” and the IC50 [6] was 2 µM. The Activity [24] was “Active”.
